Data on 16 compounds can be found in ChEMBL document CHEMBL1131064, “Design, synthesis, and anticonvulsant activity of 1-(pyrid-3-ylsulfonamido)-2-nitroethylenes” (J Med Chem, 1998).

The species entered for data set [1] is Mus musculus. Nature of the data set: Tested for anticonvulsant activity by measuring rate of mice protected against electric shock applied at 0.5 hr after injection in maximal electroshock seizure (MES) test; out of 6. The class given is functional. In a few lines:
(§1)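 Screen in male OF-1 mice (22-25 g), groups of six or seven, given 30 mg/kg ip at 10 mL/kg. Corneal electroshock (50 mA, 60 Hz, 0.2 s) was applied 0.5 or 3 h post-injection. Protection was scored as abolition of hind limb tonic extension and reported as the rate of protected mice.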
(Protection in the maximal electroshock model is a classic sign of anticonvulsant action.)

The species named for data set [2] is Mus musculus. Nature of the data set: Tested for anticonvulsant activity by measuring rate of mice protected against electric shock applied at 3 hr after injection in maximal electroshock seizure (MES) test; out of 7. It is filed as functional. The method, boiled down:
as §1

The next data set deals with Rattus norvegicus. In words: Urinary volume excreted over 4 hr by rats after oral administration of 30 mg/kg. It is filed as functional, Urine. The method, boiled down:
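Male Wistar rats (193-229 g) were dosed orally with 30 mg/kg in 0.9% NaCl/0.1% methocel at 40 mL/kg; three rats shared a metabolism cage. Urine was collected over 4 h and expressed as mL/kg.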

Data set [3] is described as follows: Partition coefficient (logP). It is filed as physicochemical. The conditions noted are these: octanol/water. The method, boiled down: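 log P obtained by extrapolation from RP-HPLC log k′. The basis is a correlation of log k′ with shake-flask log P in 1-octanol/phosphate buffer pH 7.40, built from reference compounds.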
The species named for data set [4] is Mus musculus. In words: Tested for anticonvulsant activity by measuring its ability to protect against electric shock in maximal electroshock seizure (MES) test at the time of peak effect of 3h. It is filed as functional. The method, boiled down: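 Male OF-1 mice (22-25 g) were dosed ip at 10 mL/kg and tested at the peak-effect time. Corneal electroshock was 50 mA, 60 Hz, 0.2 s; protection meant abolition of hind limb tonic extension. Groups of eight mice received varying doses. ED50 with 95% CI was computed by Litchfield–Wilcoxon.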

Data set [5] deals with Mus musculus. Nature of the data set: Tested for anticonvulsant activity by measuring its ability to protect against bicuculline (2.7 mg/kg) induced convulsions at the time of peak effect of 3h. It is filed as functional. The method, boiled down:
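Male OF-1 mice (22-25 g), eight per group, given the test compound ip (10 mL/kg) at doses up to 100 mg/kg. Bicuculline 2.70 mg/kg, dissolved in warmed 0.1 N HCl plus 0.9% NaCl (10 mL/kg) and used within 30 min, was injected sc at the MES time of peak effect. Protection scored; ED50 with 95% CI by Litchfield–Wilcoxon.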

Data set [6] has as its system Mus musculus. Nature of the data set: Tested for anticonvulsant activity by measuring its ability to protect against pentetrazole (85 mg/kg) induced convulsions at the time of peak effect of 3h. The class given is functional. The method, boiled down:
(§2)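 OF-1 male mice, eight per group, were given compound ip at up to 100 mg/kg. At the MES time of peak effect, a convulsant in 0.9% NaCl was injected sc; bicuculline was dissolved in warmed 0.1 N HCl/0.9% NaCl and used within 30 min. ED50 with 95% CI was computed by Litchfield–Wilcoxon.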

Data set [7] relates to Mus musculus. Nature of the data set: Tested for anticonvulsant activity by measuring its ability to protect against NMDLA(340 mg/kg) induced convulsions at the time of peak effect of 3h. The class given is functional. The method, boiled down: as §2
The subject of data set [8] is Mus musculus. Nature of the data set: Tested for anticonvulsant activity by measuring its ability to protect against strychnine(1.2 mg/kg) induced convulsions at the time of peak effect of 3h. The class given is functional. In a few lines: as §2
Data set [9] can be described thus: Neurotoxicity was evaluated at a time of peak effect of 3h. It is filed as toxicity. The conditions noted are these: mouse.
The nature of data set [10]: Partition coefficient in 1-octanol phosphate buffer at pH 7.40. The class given is physicochemical. The conditions noted are these: pH 7.4. The method, boiled down: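 Shake-flask partition between 1-octanol and phosphate buffer at pH 7.40.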
The test system of data set [11] is Mus musculus. In words: Tested for anticonvulsant activity by measuring its ability to protect against strychnine(1.2 mg/kg) induced convulsions at the time of peak effect of 2 hr. The class given is functional. In a few lines:
as §2

Data set [12] relates to Mus musculus. In words: Tested for anticonvulsant activity by measuring its ability to protect against pentetrazole (85 mg/kg) induced convulsions at the time of peak effect of 2 hr. It is filed as functional. The method, boiled down: (§3)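 Groups of eight male OF-1 mice (22-25 g) received the test compound ip (10 mL/kg) at doses up to 100 mg/kg. At the MES-derived time of peak effect, pentetrazole 85 mg/kg in 0.9% NaCl was given sc and protection against convulsions recorded. ED50 and 95% confidence intervals were computed by Litchfield–Wilcoxon.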

The species named for data set [13] is Mus musculus. In words: Tested for anticonvulsant activity by measuring its ability to protect against electric shock in maximal electroshock seizure (MES) test at the time of peak effect of 2 hr.
For data set [14], the system named is Mus musculus. In words: Tested for anticonvulsant activity by measuring its ability to protect against bicuculline (2.7 mg/kg) induced convulsions at the time of peak effect of 2 hr. It is filed as functional. In a few lines: as §2
For data set [15], the system named is Mus musculus. In words: Tested for anticonvulsant activity by measuring its ability to protect against NMDLA(340 mg/kg) induced convulsions at the time of peak effect of 2 hr. The class given is functional. The method, boiled down: as §2
For data set [16], the species on record is Mus musculus. Nature of the data set: Tested for anticonvulsant activity by measuring rate of mice protected against electric shock applied at 3 h after injection in maximal electroshock seizure (MES) test; out of 6. It is filed as functional. The method, boiled down:
as §1

The nature of data set [17]: Neurotoxicity was evaluated at a time of peak effect of 4 hr. It is filed as toxicity. The conditions noted are these: mouse.
For data set [18], the system named is Mus musculus. In words: Tested for anticonvulsant activity by measuring its ability to protect against pentetrazole (85 mg/kg) induced convulsions at the time of peak effect of 4h. The class given is functional. The method, boiled down: as §3
The species named for data set [19] is Mus musculus. In words: Tested for anticonvulsant activity by measuring its ability to protect against electric shock in maximal electroshock seizure (MES) test at the time of peak effect of 4 hr. It is filed as functional.
Data set [20] concerns Mus musculus. Nature of the data set: Tested for anticonvulsant activity by measuring its ability to protect against NMDLA(340 mg/kg) induced convulsions at the time of peak effect of 4h. The class given is functional.
Data set [21] deals with Mus musculus. In words: Tested for anticonvulsant activity by measuring its ability to protect against bicuculline (2.7 mg/kg) induced convulsions at the time of peak effect of 4h. The class given is functional.
Data set [22] concerns Mus musculus. In words: Tested for anticonvulsant activity by measuring its ability to protect against strychnine(1.2 mg/kg) induced convulsions at the time of peak effect of 4 hr. The class given is functional.

Broadly, the logP is the decadic logarithm of the partition coefficient of the neutral form, usually between octanol and water. Take `O=[N+]([O-])/C=C(\NC1CCCCCC1)NS(=O)(=O)c1cnccc1NC1CCCCC1`: the “No. of mice protected” value was found to be 0 in the data set listed under Mus musculus [1] and 5 in the data set filed under Mus musculus [2]. Also, the Diuresis in the data set with Rattus norvegicus was determined as 20 mL/kg. In [3], this compound returned a logP of 1.97.
Broadly, the ED50 is the dose at which the effect has come halfway, by size or by number of responders. The term TD50 denotes the dose at which the toxic effect under study appears in half of the subjects. For `O=[N+]([O-])/C=C(\NC1CCCCC1)NS(=O)(=O)c1cnccc1NC1CCCCCCC1`, the “No. of mice protected” value in the data set filed under Mus musculus [1] is recorded as 1; in the data set listed under Mus musculus [2], 7. Moreover, the ED50 was 8.25 mg/kg in the data set filed under Mus musculus [4]; greater than 100 mg/kg in the data set on Mus musculus [5]; greater than 100 mg/kg in the data set with Mus musculus [6]; greater than 100 mg/kg in the data set on Mus musculus [7]; greater than 100 mg/kg with Mus musculus [8]. In the data set on Rattus norvegicus, this compound gave a Diuresis of 22 mL/kg. The logP in data set [3] was found to be 2.31. The TD50 at 3 h in data set [9] is 114 mg/kg.
Take `O=[N+]([O-])/C=C(\NC1CCCCCCC1)NS(=O)(=O)c1cnccc1NC1CCCCCC1`: the “No. of mice protected” value in the data set listed under Mus musculus [1] is recorded as 1; in the data set filed under Mus musculus [2], 4. In the data set with Rattus norvegicus, this compound had a Diuresis of 23 mL/kg. The logP in data set [3] is 2.57.
As usually defined, the logD is the decadic logarithm of the distribution of all forms, ionised or not, between an organic phase and buffer at a given pH. Low values mean a more hydrophilic compound, high ones a more lipophilic compound. `CC(C)N/C(=C\[N+](=O)[O-])NS(=O)(=O)c1cnccc1NC1CCCC1` returned a logD in data set [10] of 0.538.
Turning to `O=C1NC(=O)C(c2ccccc2)(c2ccccc2)N1` [PHENYTOIN], the ED50 with Mus musculus [11] is greater than 100 mg/kg; in the data set with Mus musculus [12], greater than 100 mg/kg; in the data set listed under Mus musculus [13] it was 9.51 mg/kg; in the data set with Mus musculus [14], greater than 100 mg/kg; with Mus musculus [15] it was greater than 100 mg/kg.
Regarding `Cc1cccc(Nc2ccncc2S(=O)(=O)NC(=O)NC(C)C)c1` [TORSEMIDE], the “No. of mice protected” value in the data set listed under Mus musculus [1] and in the data set listed under Mus musculus [16] was 0 in each case. This compound also returned a Diuresis with Rattus norvegicus of 88 mL/kg.
Consider `O=[N+]([O-])/C=C(\NC1CCCCC1)NS(=O)(=O)c1cnccc1NC1CCCCC1`, for which the “No. of mice protected” value in the data set filed under Mus musculus [1] is listed as 0; in the data set listed under Mus musculus [2], 4. For the same compound, the Diuresis in the data set with Rattus norvegicus came out at 20 mL/kg. The logP in data set [3] amounted to 1.67.
As to `O=[N+]([O-])/C=C(\NC1CCCCCCC1)NS(=O)(=O)c1cnccc1NC1CCCCC1`, the entries for the “No. of mice protected” value in the data set filed under Mus musculus [1] and in the data set filed under Mus musculus [2] were 2 and 4, respectively. The Diuresis in the data set with Rattus norvegicus came out at 21 mL/kg. Moreover, the logP in data set [3] is 2.27.
Consider `O=[N+]([O-])/C=C(\NC1CCCCCC1)NS(=O)(=O)c1cnccc1NC1CCCCCC1`, for which the figures for the “No. of mice protected” value in the data set listed under Mus musculus [1] and in the data set filed under Mus musculus [16] were 1 and 5, respectively. In the data set with Rattus norvegicus, this compound registered a Diuresis of 25 mL/kg. The logP in data set [3] was 2.3.
Take `O=[N+]([O-])/C=C(\NC1CCCCCC1)NS(=O)(=O)c1cnccc1NC1CCCCCCC1`: the “No. of mice protected” value was determined as 2 in the data set filed under Mus musculus [1] and 5 in the data set listed under Mus musculus [16]. This compound gave a Diuresis in the data set with Rattus norvegicus of 20 mL/kg. Moreover, the logP in data set [3] was found to be 2.59.
For `Cc1cccc(Nc2ccncc2S(=O)(=O)N/C(=C/[N+](=O)[O-])NC2CCCCC2)c1`, in that order: 1, 2, 29 mL/kg and 1.66.
For `O=[N+]([O-])/C=C(\NC1CCCCC1)NS(=O)(=O)c1cnccc1NC1CCCCCC1`, in that order: 1, 5, 18 mL/kg and 1.99.
`O=S(=O)(NC(=S)NC1CCCCC1)c1cnccc1NC1CCCCCCC1` returned a TD50 at 4 h in data set [17] of 147 mg/kg. Further, the ED50 in the data set with Mus musculus [18] is greater than 100 mg/kg; in the data set filed under Mus musculus [19] it was 1.19 mg/kg; in the data set with Mus musculus [20], greater than 100 mg/kg; in the data set on Mus musculus [21], greater than 100 mg/kg; in the data set with Mus musculus [22] it was greater than 100 mg/kg.
Take `CCNc1ccncc1S(=O)(=O)N/C(=C/[N+](=O)[O-])NC(C)C`: in data set [10], the logD was -0.482.
Same read-out and setting: the result for `Cc1cccc(Nc2ccncc2S(=O)(=O)N/C(=C/[N+](=O)[O-])NC(C)C)c1` reads 1.12.
With `O=[N+]([O-])/C=C(\NC1CCCCCCC1)NS(=O)(=O)c1cnccc1NC1CCCCCCC1`, the “No. of mice protected” value in the data set filed under Mus musculus [1] was 0; in the data set filed under Mus musculus [2] it was 3. For the same compound, the Diuresis in the data set with Rattus norvegicus is 22 mL/kg. In [3], this compound showed a logP of 2.86.
